Experimental data from ChEMBL document CHEMBL3992493, “New approach of delivering cytotoxic drugs towards CAIX expressing cells: A concept of dual-target drugs” (Eur J Med Chem, 2017).
Calls of active or inactive are those of the source. The rule behind the calls is not given here.

Legend:
Carbonic anhydrase 1 = Carbonic anhydrase 1 (Homo sapiens, UniProt P00915); assay: Binding affinity to recombinant human carbonic anhydrase 1 after 15 mins by stopped-flow CO2 hydration assay
Carbonic anhydrase 2 = Carbonic anhydrase 2 (Homo sapiens, UniProt P00918); assay: Binding affinity to recombinant human carbonic anhydrase 2 after 15 mins by stopped-flow CO2 hydration assay
Carbonic anhydrase 9 = Carbonic anhydrase 9 (Homo sapiens, UniProt Q16790); assay: Binding affinity to recombinant human carbonic anhydrase 9 after 15 mins by stopped-flow CO2 hydration assay
Carbonic anhydrase 12 = Carbonic anhydrase 12 (Homo sapiens, UniProt O43570); assay: Binding affinity to recombinant human carbonic anhydrase 12 after 15 mins by stopped-flow CO2 hydration assay
Carbonic anhydrase 12, sequence (O43570 whole entry): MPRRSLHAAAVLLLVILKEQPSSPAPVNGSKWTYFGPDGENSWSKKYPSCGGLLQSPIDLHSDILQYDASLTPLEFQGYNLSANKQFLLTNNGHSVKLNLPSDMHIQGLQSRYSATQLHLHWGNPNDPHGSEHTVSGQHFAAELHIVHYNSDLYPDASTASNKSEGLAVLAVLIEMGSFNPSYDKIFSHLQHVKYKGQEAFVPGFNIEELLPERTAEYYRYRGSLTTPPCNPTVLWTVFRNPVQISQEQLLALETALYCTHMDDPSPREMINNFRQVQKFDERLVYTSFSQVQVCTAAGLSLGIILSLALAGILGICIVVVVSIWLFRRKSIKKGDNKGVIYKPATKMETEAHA

MDCK [1] = assay: Cytotoxicity against carbonic anhydrase 9 knockdown MDCK cells assessed as reduction in cell viability preincubated for 2 hrs followed by 72 hrs incubation under normoxic condition by Alamar blue assay; assay type: cell-based; conditions: Canis lupus familiaris
MDCK [2] = assay: Cytotoxicity against MDCK cells expressing carbonic anhydrase 9 assessed as reduction in cell viability preincubated for 2 hrs followed by 72 hrs incubation under normoxic condition by Alamar blue assay; assay type: functional, cell-based; conditions: Canis lupus familiaris
Outline: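 CAIX-overexpressing or scrambled-vector MDCK cells in DMEM/10% FBS, attached overnight, held 24 h at 21% O2/5% CO2. Drug added (0.5% DMSO vehicle) for 2 h, washed off, then 72 h further normoxic growth. Viability measured by 2 h alamarBlue conversion under normoxia.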

MDCK [3] = assay: Cytotoxicity against carbonic anhydrase 9 knockdown MDCK cells assessed as reduction in cell viability after 2 hrs under hypoxic condition by Alamar blue assay; assay type: cell-based; conditions: Canis lupus familiaris
Outline: (§1)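 MDCK cells transfected with human CAIX (CAIX+) or scrambled control vector (CAIX−), in DMEM/10% FBS, seeded and attached overnight. Medium replaced with pre-equilibrated hypoxic DMEM (0.2% O2, 5% CO2) for 24 h. Compounds in DMSO (0.5%) added for 2 h, then washed off. Cells regrown 72 h in normoxia. Viability read by alamarBlue conversion for 2 h under normoxia.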

MDCK [4] = assay: Cytotoxicity against MDCK cells expressing carbonic anhydrase 9 assessed as reduction in cell viability after 2 hrs under hypoxic condition by Alamar blue assay; assay type: functional, cell-based; conditions: Canis lupus familiaris; outline: as §1
MDCK [5] = assay: Cytotoxicity against carbonic anhydrase 9 knockdown MDCK cells assessed as reduction in cell viability after 72 hrs under normoxic condition by Alamar blue assay; assay type: cell-based; conditions: Canis lupus familiaris
MDCK [6] = assay: Cytotoxicity against MDCK cells expressing carbonic anhydrase 9 assessed as reduction in cell viability after 72 hrs under normoxic condition by Alamar blue assay; assay type: functional, cell-based; conditions: Canis lupus familiaris
MDCK [7] = assay: Cytotoxicity against carbonic anhydrase 9 knockdown MDCK cells assessed as reduction in cell viability after 72 hrs under hypoxic condition by Alamar blue assay; assay type: cell-based; conditions: Canis lupus familiaris
MDCK [8] = assay: Cytotoxicity against MDCK cells expressing carbonic anhydrase 9 assessed as reduction in cell viability after 72 hrs under hypoxic condition by Alamar blue assay; assay type: functional, cell-based; conditions: Canis lupus familiaris
MDCK [9] = assay: Cytotoxicity against MDCK cells expressing carbonic anhydrase 9 assessed as reduction in cell viability at 500 nM pretreated for 1 hr followed by 2 Gy irradiation under normoxic condition by Alamar blue assay; assay type: functional, cell-based; conditions: Canis lupus familiaris
Outline: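 MDCK CAIX+ cells (human CAIX transfected) under normoxia (21% O2, 5% CO2). ATR inhibitors in 0.5% DMSO added 1 h before X-irradiation with 2 Gy. Exposure 72 h total, medium replaced, then 72 h further growth. Viability by 2 h alamarBlue conversion in normoxia.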

MDCK [10] = assay: Cytotoxicity against carbonic anhydrase 9 knockdown MDCK cells assessed as reduction in cell viability at 500 nM pretreated for 1 hr followed by 4 Gy irradiation under anoxic condition by Alamar blue assay; assay type: cell-based, Canis lupus familiaris; conditions: dog, 0.5 µM
Outline: (§2)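 MDCK cells with or without CAIX, pre-exposed 24 h to anoxia (≤0.02% O2, 5% CO2, balance N2) in pre-equilibrated DMEM. ATR inhibitors in 0.5% DMSO added 1 h before 4 Gy X-irradiation. Exposure 72 h total, medium replaced, then 72 h normoxic regrowth. Viability by 2 h alamarBlue in normoxia.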

MDCK [11] = assay: Cytotoxicity against MDCK cells expressing carbonic anhydrase 9 assessed as reduction in cell viability at 500 nM pretreated for 1 hr followed by 4 Gy irradiation under anoxic condition by Alamar blue assay; assay type: functional, cell-based; conditions: Canis lupus familiaris; outline: as §2
MDCK [12] = assay: Cytotoxicity against carbonic anhydrase 9 knockdown MDCK cells assessed as reduction in cell viability at 500 nM pretreated for 72 hrs followed by 72 hrs incubation under normoxic condition by Alamar blue assay; assay type: cell-based, Canis lupus familiaris; conditions: dog, 0.5 µM
Outline: (§3)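 MDCK cells transfected with human CAIX or scrambled vector, normoxia (21% O2, 5% CO2). ATR inhibitors in 0.5% DMSO for 72 h, medium replaced, cells grown a further 72 h. Viability from 2 h alamarBlue conversion in normoxia.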

MDCK [13] = assay: Cytotoxicity against MDCK cells expressing carbonic anhydrase 9 assessed as reduction in cell viability at 500 nM pretreated for 72 hrs followed by 72 hrs incubation under normoxic condition by Alamar blue assay; assay type: functional, cell-based; conditions: Canis lupus familiaris; outline: as §3
MDCK [14] = assay: Cytotoxicity against carbonic anhydrase 9 knockdown MDCK cells assessed as reduction in cell viability at 500 nM after 72 hrs under anoxic condition by Alamar blue assay; assay type: cell-based, Canis lupus familiaris; conditions: dog, 0.5 µM
Outline: (§4)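 MDCK CAIX+ or CAIX− cells, 24 h anoxic preincubation (≤0.02% O2, 5% CO2) in pre-equilibrated DMEM. ATR inhibitors (0.5% DMSO) applied for 72 h without irradiation, then washed off, and 72 h normoxic regrowth. Readout by 2 h alamarBlue conversion under normoxia.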

MDCK [15] = assay: Cytotoxicity against MDCK cells expressing carbonic anhydrase 9 assessed as reduction in cell viability at 500 nM after 72 hrs under anoxic condition by Alamar blue assay; assay type: functional, cell-based; conditions: Canis lupus familiaris; outline: as §4

Carbonic anhydrase 1, sequence (P00915 whole entry): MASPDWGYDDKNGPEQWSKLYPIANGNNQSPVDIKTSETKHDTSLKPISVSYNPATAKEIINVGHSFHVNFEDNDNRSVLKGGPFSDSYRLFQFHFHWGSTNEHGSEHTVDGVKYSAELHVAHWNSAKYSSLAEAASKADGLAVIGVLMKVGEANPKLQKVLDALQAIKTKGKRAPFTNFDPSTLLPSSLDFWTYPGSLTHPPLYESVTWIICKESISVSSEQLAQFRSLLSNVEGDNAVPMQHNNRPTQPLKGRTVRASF

SMILES	Ki (Carbonic anhydrase 1) [µM]	Ki (Carbonic anhydrase 2) [µM]	Ki (Carbonic anhydrase 9) [µM]	Ki (Carbonic anhydrase 12) [µM]	IC50 (MDCK [1]) [µM]	IC50 (MDCK [2]) [µM]	IC50 (MDCK [3]) [µM]	IC50 (MDCK [4]) [µM]	IC50 (MDCK [5]) [µM]	IC50 (MDCK [6]) [µM]	IC50 (MDCK [7]) [µM]	IC50 (MDCK [8]) [µM]	Activity (MDCK [9])	Activity (MDCK [10])	Activity (MDCK [11])	Activity (MDCK [12])	Activity (MDCK [13])	Activity (MDCK [14])	Activity (MDCK [15])
O=C(O)CCCc1ccc(N(CCCl)CCCl)cc1 [CHLORAMBUCIL]	> 50	> 50	> 50	> 50	93	> 100	100	> 100											
NS(=O)(=O)c1ccc(CNC(=O)CCCc2ccc(N(CCCl)CCCl)cc2)cc1	5.95	0.747	8.97	7.34	18	98	14	92											
NS(=O)(=O)c1ccc(CCNC(=O)CCCc2ccc(N(CCCl)CCCl)cc2)cc1	8.4	0.45	4.61	10.2	18	100	18	100											
Cn1nnc2c(C(=O)NCCc3ccc(S(N)(=O)=O)cc3)ncn2c1=O			0.0371						> 1000	> 1000	> 1000	> 1000							
NS(=O)(=O)c1ccc(CNC(=O)OCCCCc2ccc(N(CCCl)CCCl)cc2)cc1	6.14	0.265	4.13	9.57	86	98	52	100											
NS(=O)(=O)c1ccc(CCNc2n[n+]([O-])c3ccccc3[n+]2[O-])cc1			0.383		> 300	> 300	300	> 300											
CS(=O)(=O)c1ccc(-c2cnc(N)c(C(=O)Nc3ccccc3)n2)cc1	> 50	> 50	> 50	> 50									Active	Non-Toxic	Active	Toxic	Active	Toxic	Active
NS(=O)(=O)c1ccc(NC(=O)CCCc2ccc(N(CCCl)CCCl)cc2)cc1	0.073	0.009	0.172	0.689	100	87	100	95											
